From ChEMBL document CHEMBL3351507, “11H-Pyrido[3',2':4,5]pyrrolo[3,2-c]cinnoline and pyrido[3',2':4,5]pyrrolo[1,2-c][1,2,3]benzotriazine: two new ring systems with antitumor activity” (2014)
The source made the active and inactive calls.

Key:
HL-60(TB) = experiment: Cytotoxicity against human HL-60(TB) cells assessed as growth inhibition after 72 hrs by […] assay; format: functional; conditions: HL-60, 72 h
Method in brief: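 HL-60(TB) was tested within the NCI 60 human cancer cell line panel. Compounds that met the NCI single-dose activity criteria were retested on the full panel at 5 concentrations in 10-fold dilutions (10-4–10-8 M). GI50 is the molar concentration giving 50% inhibition of net cell growth; TGI was also reported.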

Jurkat [1] = experiment: Induction of apoptosis in human Jurkat cells assessed as caspase-3 activation at 500 nM after 6 to 24 hrs by plate reader analysis; format: functional, cell-based
Method in brief: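 Jurkat cells were treated with 500 nM compound for 6 h and 24 h, then lysed. Lysates were incubated with pNA-conjugated substrates: Ac-DEVD (caspase-3), Ac-IETD (caspase-8) and LEHD (caspase-9). pNA release was read at 405 nm and normalized to Bradford protein. Results are expressed as fold increase over untreated control.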

[2] = Cytotoxicity against human OVCAR4 cells assessed as growth inhibition after 72 hrs by MTT assay; format: functional; conditions: OVCAR-4, 72 h
Method in brief: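 NCI 60-cell-line panel screen. Compounds were tested at 5 concentrations in 10-fold dilution (10^-4 to 10^-8 M) across the full panel. GI50 was taken as the molar concentration giving 50% inhibition of net cell growth.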

ACHN = experiment: Cytotoxicity against human ACHN cells assessed as growth inhibition after 72 hrs by MTT assay; format: functional
LoVo [3] = experiment: Anticlonogenic activity against human LoVo cells assessed as inhibition of colony formation of cells at 2.5 to 5 uM incubated for 24 hrs followed by compound washout measured after 1 to 2 weeks by crystal violet staining-based assay; format: functional, cell-based
Jurkat [4] = experiment: Cytotoxicity against human Jurkat cells assessed as growth inhibition after 72 hrs by MTT assay; format: functional
Method in brief: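 Cells were grown in medium with 10% heat-inactivated FBS plus penicillin/streptomycin: RPMI-1640 for Jurkat and CEM, DMEM for A-431, HAM's F12 for LoVo. The doxorubicin-resistant LoVo subclone was kept with 0.1 µg/mL doxorubicin. Cells were seeded at 5x10^3 per well and pre-incubated 24 h at 37 °C.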

LoVo [5] = experiment: Anticlonogenic activity against human LoVo cells assessed as inhibition of colony formation of cells incubated for 24 hrs followed by compound washout measured after 1 to 2 weeks by crystal violet staining-based assay; format: functional, cell-based
Method in brief: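 LoVo cells were plated at 1000 per well in six-well plates and exposed to compound at different concentrations for 24 h. Medium was then replaced, with fresh medium every 2–3 days, until colonies formed (1–2 weeks). Colony number is given as a percentage of untreated cells (100%), as mean ± SEM of 3 independent experiments.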

[6] = Cytotoxicity against human NCI-ADR-RES cells assessed as growth inhibition after 72 hrs by MTT assay; format: functional
CCRF-CEM = experiment: Cytotoxicity against human CCRF-CEM cells assessed as growth inhibition after 72 hrs by MTT assay; format: functional
LoVo [7] = experiment: Anticlonogenic activity against human LoVo cells assessed as inhibition of colony formation of cells at 0.625 to 10 uM incubated for 24 hrs followed by compound washout measured after 1 to 2 weeks by crystal violet staining-based assay; format: functional, cell-based

Compound	GI50 (HL-60(TB))	Activity (Jurkat [1])	GI50 [2]	GI50 (ACHN)	inhibition (LoVo [3])	GI50 (Jurkat [4])	inhibition (LoVo [5])	GI50 [6]	GI50 (CCRF-CEM)	inhibition (LoVo [7])
COc1ccc2c(c1)nnc1c3cccnc3[nH]c21	160 nM	Active	1410 nM	200 nM	Active	90 nM	Dose-dependent effect	1790 nM		
O=Nc1c2cccnc2n2nnc3ccc(Cl)cc3c12	300 nM		980 nM	330 nM				430 nM	23 nM	
COc1cc2nnn3c4ncccc4c(N=O)c3c2cc1OC	40 nM	Active	1910 nM	250 nM	Active	200 nM	Dose-dependent effect	380 nM	< 10 nM	
COc1ccc2c(c1)nnn1c3ncccc3c(N=O)c21	43 nM	Active	1290 nM	94 nM		90 nM	Dose-dependent effect	1420 nM		Active
COc1cc2nnc3c4cccnc4[nH]c3c2cc1OC	190 nM		1600 nM	330 nM						
